High-throughput results as filed in PubChem BioAssay.
miR122 inh – miR-122 inhibition in Huh7 cells; Huh7 miR-122 Renilla luciferase sensor, 48 h; neutral wells = 0, positive control = 100; activation (reporter increase), % at 12.5 µM; actives 0.3% (n = 340,000);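 active = mean replicate activation score at least 90 and every replicate individually at or above 90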;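 also: higher luciferase means less miR-122 activity so hits act as miR-122 inhibitors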
SIRT5 block – inhibitors of human sirtuin-5 desuccinylase. Q9NXA8. Purified SirT5, succinyl-peptide AMC, trypsin-coupled fluorescence. inhibition, % at 15 µM. actives 1.1% (n = 330,000); in the data active = inhibition above about 15%
Target sequence (Q9NXA8 whole entry, looked up): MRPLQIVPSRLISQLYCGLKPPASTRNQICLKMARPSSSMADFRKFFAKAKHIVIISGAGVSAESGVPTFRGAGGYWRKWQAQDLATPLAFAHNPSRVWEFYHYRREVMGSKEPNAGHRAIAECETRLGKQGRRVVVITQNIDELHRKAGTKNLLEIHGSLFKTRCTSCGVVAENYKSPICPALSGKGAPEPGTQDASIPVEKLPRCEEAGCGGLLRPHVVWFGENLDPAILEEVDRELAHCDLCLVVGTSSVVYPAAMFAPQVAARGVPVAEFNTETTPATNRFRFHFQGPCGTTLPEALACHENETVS
FGF22 binding – binders of recombinant human FGF22 by thermal shift; Q9HCT0; SYPRO orange fluorescence; percent of sucrose octasulfate shift, DMSO zero; activity (Tm shift, normalised), % at 9.99 µM; actives 1.5% (n = 340,000); AID 651658;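 active = mean Tm shift, scaled 0 neutral to 100 positive control, at about 1.3% or above, every replicate too, limit read from the data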
Target sequence (Q9HCT0 whole entry, looked up): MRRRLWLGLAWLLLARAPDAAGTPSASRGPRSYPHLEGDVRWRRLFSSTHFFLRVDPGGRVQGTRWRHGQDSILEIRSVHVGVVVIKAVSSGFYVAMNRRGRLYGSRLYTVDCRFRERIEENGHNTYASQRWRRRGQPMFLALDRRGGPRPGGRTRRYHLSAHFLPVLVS
E-selectin induc – E-selectin induction on HUVECs | AID 686992 | activation, % at 7.58 µM | actives 0.37% (n = 260,000) | P16581 | HUVEC E-selectin immunofluorescence imaging; normalized: neutral wells 0, TNF-alpha wells 100;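 active = mean E-selectin-positive cell signal at least 10% of the positive control, reached in at least 60% of replicates, without over 20% cell loss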
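Assay system: HUVEC primary endothelial cells. Input: 3,000 HUVEC seeded per well. Doses: one compound dose added by pin transfer. Read-out basis: % PE-positive cells. Benchmarks: TNF-alpha high, DMSO low. Detection: immunofluorescence imaging. Buffer or medium: EGM-2, gelatin.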
S100A4 MyoIIA – blocks human S100A4 binding to myosin IIA peptide; actives 0.14% (n = 360,000); inhibition, % at 10.7 µM; P26447; S100A4/TAMRA-MyoIIA peptide fluorescence polarization;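 active = mean inhibition of at least 70% across replicates, with every replicate also reaching that level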
Target sequence (P26447 whole entry, looked up): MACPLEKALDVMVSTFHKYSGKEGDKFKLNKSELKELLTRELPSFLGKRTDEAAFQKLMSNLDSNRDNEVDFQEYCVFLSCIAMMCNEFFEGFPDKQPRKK
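Material: S100A4 monomer protein | Medium: HEPES pH 7.2 with CaCl2, KCl, NaCl, DTT, Triton | Reagent: Labelled myosin peptide probe, 5 nM | Doses: One dose per compound | Times: 5 min incubation before reading | Benchmarks: Neutral control DMSO, positive control TFP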
An asterisk follows results filed as active; nt = no result shown; [ ] = another dose, or the depositor's remark. Only some compounds are listed: those with a hit (about 2.5% of all), similar ones and a draw of the others.

SMILES | miR122 inh | SIRT5 block | FGF22 binding | E-selectin induc | S100A4 MyoIIA
CCN(CC)c1ccc(NC(=O)c2ccccn2)cc1S(=O)(=O)Nc1ccccc1OC | 125* | -3 | 0 | nt | -5
COC(=O)[C@H]1[C@H](CO)[C@H]2Cn3c(ccc(-c4ccccc4OC)c3=O)[C@H]2N1CC1CCCCC1 | nt | -5 | nt | 0 | 5
COc1ccc(/C=N/NC(=S)Nc2cccc(C(=O)O)c2)cc1 | nt | 5 | nt | nt | -3
CC(C)Cn1c(-c2cc(Br)ccc2F)nc2c1c(=O)[nH]c(=O)n2CC(C)C | -17 | -7 | 2.3* | nt | 1
Nc1ccn(C2CCCCO2)c(=O)n1 (stereo not given) | -6 | nt | 1 | 0 | -1
C[C@@H]1CN([C@H](C)CO)C(=O)c2cccc(NS(C)(=O)=O)c2O[C@@H]1CN(C)Cc1ccncc1 | 3[16.7 µM] | -5 | -1 | 262* | 24
CCCN1CNC(=S)N(c2ccccc2C)C1 | -9 | -2 | 43* | nt | -2
C[C@@H]1CN([C@H](C)CO)C(=O)Cc2cc(NC(=O)CCN3CCOCC3)ccc2O[C@H]1CN(C)Cc1ccc2c(c1)OCO2 | 31[16.7 µM] | 6 | 0 | nt | 123*
C(=NOCc1ccccc1)c1cccnc1 | -11 | -2 | 0 | -1 | -4
Cc1nc(-c2cccc(NC(=O)Cc3ccccc3)c2)cs1 | nt | -4 | 43* | nt | -1
O=C(Cn1nnc(-c2ccc(F)cc2)n1)N1CCCCC1 | 2 | -3 | 0 | 0 | -3
C[C@H]1CN([C@@H](C)CO)C(=O)c2cc(NS(C)(=O)=O)ccc2O[C@H]1CN(C)C(=O)Nc1ccccc1 | -1[16.7 µM] | -3 | 0 | -15 | -4
CCC1(C)COC(C)(CC(=O)NNC(=O)Nc2ccccc2)OC1 (stereo not given) | nt | -1 | 44* | 0 | -3
COc1ccc(S(=O)(=O)Nc2ccc3c(c2)C(=O)N([C@@H](C)CO)C[C@@H](C)[C@H](CN(C)S(=O)(=O)c2ccc(C)cc2)OCCCC[C@@H](C)O3)cc1 | 2[16.7 µM] | 18* | -1 | nt | -2
NS(=O)(=O)c1ccc(NC(=S)NCCc2ccccc2)cc1 | -3 | 7 | 2.2* | 0 | -1
Fc1ccc(-n2nnc(-c3nccs3)n2)cc1 | 136* | 1 | 0 | 0 | 12
COc1ccccc1C(=O)N=Nc1c(O)[nH]c2ccc([N+](=O)[O-])cc12 | nt | 3 | 43 | nt | -18
CC=Cc1ccc2n(c1=O)C[C@H]1[C@H](CO)[C@@H](C(=O)NCC)N(C(=O)C3CCOCC3)[C@@H]21 (mixture of isomers) | -3[16.7 µM] | 1 | 0 | 0 | 11
COc1ccc(OC)c(S(=O)(=O)Nc2cc3c4c(c2)CCN4C(=O)CC3)c1 | 143* | -1 | 0 | 0 | 0
C[C@@H]1CN([C@@H](C)CO)C(=O)c2cc(C#CC3CC3)cnc2O[C@@H]1CN(C)C(=O)c1ccccc1 | -1[16.7 µM] | -3 | 0 | 97* | 7
COCC(=O)Nc1ccc2c(c1)C(=O)N(C)[C@H]1CC[C@@H](CC(=O)NCc3ccccc3F)O[C@@H]1CO2 | 25[16.7 µM] | -3 | 0 | 0 | -12
Cc1cccc(NC(=O)COc2ccc(/C=C\c3[nH]c(=O)[nH]c(=O)c3[N+](=O)[O-])cc2)c1 | nt | 6 | 44* | nt | 1
CCOc1cccc(CN2CCC(N3CCC(C(=O)NCC4CCCO4)CC3)CC2)c1 (stereo not given) | 1 | 21* | 0 | nt | -4
Cc1ccc(-c2ccc(C3[C@@H]4CN(S(=O)(=O)c5ccc(C)cc5)C[C@H]3N4)cc2)cc1 (stereo not given in full) | nt | nt | nt | 0 | -2
CCCNC(=O)[C@H]1[C@H](CO)[C@H]2Cn3c(cccc3=O)[C@@H]1N2C(=O)Nc1cc(F)ccc1F | -2[16.7 µM] | 6 | 0 | 0 | 0
SMILES | miR122 inh | SIRT5 block | FGF22 binding | E-selectin induc | S100A4 MyoIIA
CSc1ccccc1OCc1cc(C(=O)N(C)C2CCCc3ccccc32)no1 (stereo not given) | 1 | 20* | 0 | nt | -2
CCCCn1nnc(NC(=S)NC(=O)c2cccs2)n1 | -4 | 21* | -1 | nt | -3
CCCNC(=O)N1CC2(CN(S(=O)(=O)CC)C2)c2c(n(C)c3cc(OC)ccc23)[C@H]1CO | nt | 0 | 0 | 1 | -3
COc1ccc(CNC(=O)C[C@@H]2C[C@H]3c4cc(NC(=O)NC5CCCC5)ccc4O[C@H]3[C@@H](CO)O2)cc1 | 1[16.7 µM] | 0 | 0 | 0 | 6
O=C1CCCC/C1=N\Nc1ccc(OCc2ccccc2)cc1 | nt | nt | 1.5* | nt | 3
COCCCNC(=O)CNC(=O)c1nn(-c2ccc(OC)c(Cl)c2)c(=O)c2ccccc12 | nt | 17* | 0 | 0 | 7
C/C=C/c1ccc(C2[C@H]3CNC[C@@H]2N3S(=O)(=O)c2ccccc2OC)cc1 (stereo not given in full) | nt | -1 | nt | 2 | -14
CCCc1nn2c(N)c(/C=C3\C=Nc4ccccc43)c(=O)nc2s1 | -4 | -1 | 0 | nt | -13
Cc1ccc(OCC(=O)Nc2sc3c(c2C#N)CC(C)(C)NC3(C)C)cc1 | nt | -6 | 43* | 2 | 4
O=C(COC(=O)Cc1c(Cl)cccc1Cl)Nc1ccc2[nH]c(=O)[nH]c2c1 | -8 | 10 | -1 | nt | -2
COc1ccc(-c2ccc3c(c2)O[C@@H](CN(C)Cc2cccnc2)[C@@H](C)CN([C@H](C)CO)S3(=O)=O)cc1 | nt | 3 | 0 | 0 | -2
S=c1nc(C2COc3ccccc3O2)[nH][nH]1 (stereo not given) | -8 | 7 | 43* | nt | -1
COc1ccccc1-c1noc(CSc2nc(N)cc(=O)[nH]2)n1 | 0 | 2 | 43* | nt | -1
COc1ccc([C@H]2/C=C\CN(S(=O)(=O)c3cccc4cccnc34)[C@@H](C)C(=O)N2Cc2ccc(F)cc2)cc1 | 2 | nt | 0 | 0 | -1
COc1ccc(Nc2cc(C)nc3ccccc23)cc1 | -1 | 18* | 0 | nt | -8
C[C@@H]1CN([C@@H](C)CO)C(=O)c2cc(NS(=O)(=O)c3ccc(F)cc3)ccc2O[C@@H](C)CCCCO[C@@H]1CN(C)C(=O)Nc1ccc(F)cc1 | 4[16.7 µM] | nt | 0 | 0 | nt
CN(C)c1ccc(/C=C/C=N/Nc2nc(N3CCOCC3)nc(N3CCOCC3)n2)cc1 | 2 | -3 | -1 | 63* | -13
